Screening results deposited in PubChem BioAssay by Sanford-Burnham Center for Chemical Genomics.
Only some compounds are listed: those with a hit (about 1.3% of all), similar ones and a draw of the others.
PfG6PD inh: PfG6PD (Plasmodium falciparum) enzyme inhibition; PfGluPho enzyme, NADPH resazurin-diaphorase fluorescence; inhibition, % at 20 µM; 0.78% of 350,000 active; AID 504690;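 active means inhibition reaching at least a set limit at 20 µM in the primary screen, cut at about 59% in these data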;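 further: 0% = DMSO wells with substrate and 100% = DMSO wells lacking glucose-6-phosphate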
G6PDH counter: counter-screen for G6PDH assay hits: L. mesenteroides G6PDH inhibition. Purified L. mesenteroides G6PDH, diaphorase/resazurin coupled fluorescence, 45 min. inhibition, % at 5 µM. 0.12% of 200,000 active; in the data active means inhibition above about 50%
HKDC1 inhibitor: inhibitors of human hexokinase HKDC1 | inhibition, % at 20 µM | recombinant HKDC1, G6PDH/diaphorase resazurin coupled fluorescence | Q2TB90 | 0.16% of 340,000 active;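 active means inhibition above about 35% when tested at 20 µM, limit read from the data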;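 further: plate controls were DMSO wells with enzyme for no effect and DMSO wells lacking enzyme for full effect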
Target sequence (Q2TB90 whole entry, looked up): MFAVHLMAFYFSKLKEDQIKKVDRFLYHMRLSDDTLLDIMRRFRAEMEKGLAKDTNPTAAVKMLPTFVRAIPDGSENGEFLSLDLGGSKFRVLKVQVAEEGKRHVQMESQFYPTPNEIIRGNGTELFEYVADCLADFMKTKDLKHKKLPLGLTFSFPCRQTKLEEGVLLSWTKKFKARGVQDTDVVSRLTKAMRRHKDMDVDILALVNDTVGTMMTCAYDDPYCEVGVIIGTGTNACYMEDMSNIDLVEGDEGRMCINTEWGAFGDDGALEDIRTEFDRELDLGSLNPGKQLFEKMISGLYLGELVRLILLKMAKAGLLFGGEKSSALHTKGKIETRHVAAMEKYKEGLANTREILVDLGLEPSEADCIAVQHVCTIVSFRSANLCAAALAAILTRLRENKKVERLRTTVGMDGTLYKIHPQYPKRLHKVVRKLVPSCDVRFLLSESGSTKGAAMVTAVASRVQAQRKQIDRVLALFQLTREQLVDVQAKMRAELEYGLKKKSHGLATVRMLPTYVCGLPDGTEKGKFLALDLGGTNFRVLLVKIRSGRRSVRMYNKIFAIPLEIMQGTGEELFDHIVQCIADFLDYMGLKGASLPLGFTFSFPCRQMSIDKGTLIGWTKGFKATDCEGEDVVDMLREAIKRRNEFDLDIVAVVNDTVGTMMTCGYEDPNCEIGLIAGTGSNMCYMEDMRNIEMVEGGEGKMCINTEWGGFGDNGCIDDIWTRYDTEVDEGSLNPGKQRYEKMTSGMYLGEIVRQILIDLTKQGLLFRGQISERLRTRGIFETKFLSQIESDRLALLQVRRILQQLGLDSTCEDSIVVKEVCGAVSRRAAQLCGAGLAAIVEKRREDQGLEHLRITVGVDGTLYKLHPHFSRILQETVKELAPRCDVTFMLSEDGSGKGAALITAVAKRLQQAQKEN
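Test system: recombinant HKDC1 (HK5) hexokinase enzyme, produced in-house; Amount: enzyme 5 µg/mL final; Buffer or medium: Tris pH 8.0 buffer with MgCl2, Tween-20, BSA, BME; Reagent: glucose and ATP substrates; Doses: 20 µM test compound, 1% DMSO; Incubation: 90 min reaction incubation at room temperature, dark; Detection: resorufin fluorescence at 613 nm.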
Diaphorase inh: diaphorase inhibition or chemical oxidation counter-screen | diaphorase resazurin-to-resorufin fluorescence, NADH, 16 min; bacterial (C. kluyveri) enzyme, not human | inhibition, % at 20 µM | 0.69% of 190,000 active | AID 1217;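 active means primary screen inhibition at 20 µM above a set limit, cut at about 50% in these data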;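 further: plate controls were DMSO with full reaction for no effect and wells lacking NADH for full effect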
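controls = No-NADH positive control and DMSO neutral control | system = Clostridium kluyveri diaphorase enzyme | timing = reaction incubation of 16 min at room temperature | signal = resorufin fluorescence 544/590 nm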
Diaphorase act: counter-screen for diaphorase-based assays: diaphorase activators and chemical reducers | AID 1229 | Diaphorase/resazurin coupled assay, resorufin fluorescence, 16 min; stronger effect = higher value; 1 = vehicle wells, 0 = NADH-free wells | activation factor at 20 µM | 0.005% of 190,000 active;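 active means diaphorase activity raised at least twofold by the compound at 20 µM; inactive means activation factor below 2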
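Material: bacterial diaphorase enzyme (C. kluyveri); amount: enzyme 0.07 U/mL final; reagent: NADH substrate 0.114 mM plus resazurin dye 0.1 mM, final; doses: single compound dose of 20 µM, 1% DMSO final; timing: 16 min enzyme reaction, ambient temperature; measured by: fluorescence of resorufin, 544 nm excitation, 590 nm emission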
PfGluPho conf: confirmation of Plasmodium falciparum G6PD inhibitors | inhibition, % at 20 µM | 34% of 2,400 active | shares compounds with PfG6PD inh | AID 504753 | recombinant PfGluPho, NADPH-diaphorase-resazurin fluorescence;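 active means inhibition of at least 50% at 20 µM in any single replicate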;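 further: 0% = DMSO with substrate and 100% = DMSO lacking glucose-6-phosphate substrate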
Diaph ctr 10uM: diaphorase inhibition or oxidation at 10 uM NADPH. shares compounds with PfG6PD inh. diaphorase-coupled resazurin reduction, fluorescence, NADPH 10 uM. inhibition, % at 20 µM. 39% of 820 active;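 active means average inhibition reaching 50% or more with the compound at 20 µM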;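 further: resorufin red fluorescence formed as diaphorase reduces resazurin using NADPH; 0% = DMSO with enzyme and 100% = DMSO without enzyme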
Diaphorase 30uM: inhibits diaphorase or oxidizes, flagging false PfG6PD hits; Diaphorase/resazurin coupled assay, resorufin fluorescence, 30 uM NADPH; 29% of 820 active; inhibition, % at 20 µM; shares compounds with PfG6PD inh; AID 504863;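 active means inhibition averaging 50% or more, tested at 20 µM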;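 further: 0% = DMSO with enzyme and 100% = DMSO wells lacking diaphorase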
An asterisk follows results filed as active; . = not tested or not shown.

SMILES | PfG6PD inh | G6PDH counter | HKDC1 inhibitor | Diaphorase inh | Diaphorase act | PfGluPho conf | others
CCOc1cc(Br)c(C=O)cc1OCC | -1 | 14 | 3 | 4 | 1 | .
CCCc1cc(C(=O)Nc2cccc([N+](=O)[O-])c2)cs1 | 81* | . | -1 | . | . | 12
O=C(OCC(O)CO)c1ccccc1Nc1ccnc2cc(Cl)ccc12 (centres undefined) | 82* | . | 4 | . | . | 31
COc1ccc(-c2csc(NC(=O)CS(=O)(=O)c3ccccc3)n2)cc1 | 68* | . | 4 | . | . | 6
N[C@@H](C(=O)N[C@@H]1C(=O)N2C(C(=O)O)=C(Cl)CS[C@H]12)c1ccccc1 | 27 | 8 | 7 | 21 | 0.8 | .
COc1cc(Cl)c(S(=O)(=O)N2CCCC2)cc1Cl | -7 | 3 | -5 | . | . | .
CCC(C)C(=O)Nc1nc(-c2ccc3c(c2)NC(=O)CO3)cs1 (centres undefined) | 64* | 8 | 5 | 11 | 0.9 | 14
O=C(CCl)NCCN1C(=O)S/C(=C\c2cccnc2)C1=O | 72* | -2 | 1 | -15 | 1.1 | 66* | Diaph ctr 10uM=-29;Diaphorase 30uM=-9
Cc1nc2c(C)c(C)c(C)c(C)c2nc1C | 3 | . | 0 | . | . | .
CC1(c2cccc(Br)c2)NC(=O)N(CC(=O)N2CCN(C(=O)c3ccco3)CC2)C1=O (centres undefined) | 9 | . | -9 | . | . | .
CN(Cc1ccccc1)C(=O)c1cnc2n(c1=O)CCS2 | -5 | 7 | -11 | 2 | 1 | .
Cc1cccc(NC(=O)c2cc3ccccc3o2)c1 | 65* | -1 | -10 | 3 | 1 | 14
CCOc1ccccc1C(=O)Nc1ccc(S(=O)(=O)Nc2nccc(C)n2)cc1 | 73* | . | -3 | . | . | 14
O=c1ccn(-c2cccc(C(F)(F)F)c2)nc1-c1ccn(-c2ccccc2)n1 | 91* | -21 | 1 | 15 | 0.8 | 73* | Diaph ctr 10uM=66*;Diaphorase 30uM=55*
Cc1ccc(N(C)S(=O)(=O)c2ccc(C)cc2)cc1 | 19 | 3 | 10 | 10 | 0.9 | .
COC(=O)CCCC1=CC2=CC(=O)C(C)(OC(=O)c3cccs3)C(=O)C2=CN1CCCOC(C)C (centres undefined) | 62* | . | 22 | . | . | 20
CCNC(=S)N1N=C2c3ccccc3CCC2C1c1ccc(F)cc1 (centres undefined) | 1 | . | 5 | . | . | .
O=C(Nc1cc(S(=O)(=O)N2CCOCC2)ccc1N1CCCCC1)c1ccc(Cl)cc1 | 80* | . | -5 | . | . | 40
Cc1cc2nc(-c3ccc(SCc4ccc(C(=O)O)cc4)nc3)[nH]c2cc1C | 72* | 9 | -1 | 14 | 0.9 | 30
COc1ccc(/C=C/c2nc3ccccc3n2C)cc1 | 73* | 2 | -5 | 5 | 1 | 56* | Diaph ctr 10uM=50;Diaphorase 30uM=44
O=C(Oc1c(Br)cc(C(=S)N2CCOCC2)cc1Br)c1ccc(Cl)cc1 | 67* | 5 | 2 | 4 | 1 | 9
COc1cc(-c2c(-c3cc(OC)c(OC)c(OC)c3)noc2C)ccc1F | 63* | . | 1 | . | . | 14
Clc1ccc2nc(-c3ccc(Cl)nc3)[nH]c2c1 | 110* | . | 11 | . | . | 55* | Diaph ctr 10uM=71*;Diaphorase 30uM=57*
CSC1=NS(=O)(=O)c2c(C)nn(C)c2S1 | 63* | . | -8 | . | . | 2
CCN(CC)CCNC(=S)NC(=O)c1cn(-c2ccccc2)nc1-c1ccc(OC)cc1 | -1 | 6 | -1 | 2 | 1 | .
SMILES | PfG6PD inh | G6PDH counter | HKDC1 inhibitor | Diaphorase inh | Diaphorase act | PfGluPho conf | others
Oc1ccc(N2CCN(Cc3cc4c(cc3Br)OCCO4)CC2)cc1 | 74* | . | 5 | . | . | 6
Nn1cnnc1N/N=C/c1ccc(F)cc1 | 45 | . | -1 | . | . | .
COCCN(C(=O)CCC(=O)Nc1cc(C)on1)C(C(=O)NC1CCCC1)c1ccc(C)cc1 (centres undefined) | 18 | . | -9 | . | . | .
CCOC(=O)/C(=N/Nc1ccc(OC)cc1)N1CCCc2ccccc21 | 112* | . | 4 | . | . | 58* | Diaph ctr 10uM=56*;Diaphorase 30uM=51*
Cc1ccc(-n2nc(C(=O)N3CCOCC3)cc2-c2ccc(Cl)cc2)cc1 | 60* | -20 | 5 | 20 | 0.8 | 35
N#Cc1ccc(N=c2ssnc2Cl)cc1 | 93* | 9 | -13 | 16 | 0.8 | 56* | Diaph ctr 10uM=-32;Diaphorase 30uM=-24
CC(CNC(=O)CN1C(=O)C(=O)N(C2CCCC2)C1=O)c1ccccc1 (centres undefined) | -9 | . | -3 | . | . | .
Cc1ccc(Nc2n[nH]c(=S)s2)cc1F | 72* | . | -2 | . | . | 23
Cc1cccc(N2CN(S(=O)(=O)c3cccc([N+](=O)[O-])c3)c3nc4ccccc4nc32)c1 | 3 | . | -3 | . | . | .
Cc1nc(NC(=O)CN2CCOCC2)sc1C(=O)N(C)C | 14 | . | -3 | . | . | .
CC1(C)Cc2c(sc(NC(=O)c3ccco3)c2C(=O)O)CO1 | -5 | 3 | -9 | 18 | 0.8 | .
CC(=O)c1ccc(Nc2ccc(-c3ccccc3F)nn2)cc1 | 79* | -6 | 3 | -12 | 1.1 | 36
COc1ccc(-c2noc(CSc3nc(N)cc(=O)[nH]3)n2)cc1 | -2 | . | 0 | . | . | .
Oc1ccc(/C=N/Nc2nccnc2Cl)c(O)c1 | -24 | 2 | -5 | 30 | 0.7 | .
Cc1nnc(NC(=O)c2ccc3ccccc3c2)s1 | 20 | . | 4 | . | . | .
O=C1c2ccccc2C(Nc2ccc3c(c2)OCO3)N1Cc1ccco1 (centres undefined) | 61* | 6 | 7 | 31 | 0.7 | 39
CCO[C@@H]1OC(C(=O)O)=C[C@H](c2cn(C(C)=O)c3ccccc23)[C@H]1CCCO | -7 | . | -2 | . | . | .
CC(C)c1nc2sc3c(=O)[nH]c(=S)[nH]c3c2c2c1CCCC2 | -48 | . | 27 | . | . | .
COc1ccc(OC)c2c1C(=O)C(Cl)=C(Cl)C2=O | 125* | . | 24 | . | . | 112* | Diaph ctr 10uM=81*;Diaphorase 30uM=42
COc1cc(OC)c(C2CC(=O)N3CN(c4ccccc4C)CSC3=C2C#N)cc1OC (centres undefined) | . | 7 | . | 48 | 0.5 | .
